We go through one compound from PubChem BioAssay AID624393 (The Scripps Research Institute Molecular Screening Center, 2012).

The experiment concerns the target Induced myeloid leukemia cell differentiation protein Mcl-1 (Homo sapiens) (UniProt Q07820). The experiment is described as follows: blockers of MCL1–BIM BH3 interaction – biochemical, fluorescence polarization, assay provider data, probe compound, late-stage follow-up (AID 624393). The note with it: GST-MCL1 / FITC-Bim BH3 peptide. The procedure, abridged:
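System: GST-MCL1 fusion protein plus fluorescent Bim BH3 peptide; Input: GST-MCL1 fusion protein at 12.5 nM; Medium: PBS with 0.001% Brij; Times: 20 min at room temperature; Detection: fluorescence polarization (mP); Read-out: IC50 at 50% level of fitted percent-inhibition curve; Benchmarks: DMSO-only wells and unlabeled Bim-BH3 peptide wells as references.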

SMILES strings stand for the structures. Where “and” joins values, the source holds several entries; their conditions need not be identical. Equal values may be shown once.

Sequence of Induced myeloid leukemia cell differentiation protein Mcl-1 (Homo sapiens) (Q07820 whole entry, looked up, the tested form may be a part): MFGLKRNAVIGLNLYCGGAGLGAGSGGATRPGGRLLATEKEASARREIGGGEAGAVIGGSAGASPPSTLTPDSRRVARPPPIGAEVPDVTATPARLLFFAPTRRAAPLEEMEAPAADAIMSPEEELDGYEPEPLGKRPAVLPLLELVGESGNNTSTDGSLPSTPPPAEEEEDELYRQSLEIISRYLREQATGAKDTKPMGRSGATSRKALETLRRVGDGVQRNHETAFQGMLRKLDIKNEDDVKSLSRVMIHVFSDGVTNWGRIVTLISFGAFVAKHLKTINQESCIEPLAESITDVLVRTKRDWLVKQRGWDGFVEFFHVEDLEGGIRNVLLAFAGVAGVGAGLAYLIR

Broadly, the IC50 is the point on the concentration scale where inhibition reaches its midpoint. With `CCN1CCN(C(c2ccc(C(F)(F)F)cc2)c2ccc3cccnc3c2O)CC1` (stereo unspecified), the IC50 is 250 nM and 310 nM.
